Assay [1] relates to Staphylococcus aureus. Description: Antibacterial activity against Staphylococcus aureus RN4220 after 24 hrs by two-fold serial dilution method. The format is functional. The conditions noted are these: RN4220, 24 h. The procedure, abridged: (§1)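 Broth microdilution MIC. Bacteria grown to mid-log phase in Mueller-Hinton broth, diluted 1000-fold, about 10^5 CFU/mL. Compounds from DMSO stocks, two-fold serial dilution from a final 64 µg/mL. Incubation at 37 °C for 24 h. Growth read as absorbance at 630 nm on a microplate reader. Run in triplicate.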

In assay [2] the test system is Staphylococcus aureus. Put plainly: Antibacterial activity against Staphylococcus aureus KCTC 209 after 24 hrs by two-fold serial dilution method. The note with it: KCTC 209, 24 h. The class given is functional. The procedure, abridged:
(§2)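 Strains grown to mid-log phase in Mueller-Hinton broth, then diluted 1000-fold in the same broth to about 10^5 CFU/mL. Compounds were made up as DMSO stocks and two-fold serially diluted from a final top concentration of 64 µg/mL. Incubation was 37 °C for 24 h. Growth was read as absorbance at 630 nm on a microplate reader. MIC assays were run in triplicate.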

In assay [3] the test system is Staphylococcus aureus. Description: Antibacterial activity against Staphylococcus aureus KCTC 503 after 24 hrs by two-fold serial dilution method. The class given is functional. The conditions noted are these: KCTC 503, 24 h. In outline:
as §2

Assay [4] relates to Streptococcus mutans. Description: Antibacterial activity against Streptococcus mutans 3065 after 24 hrs by two-fold serial dilution method. The note with it: Streptococcus mutans, 3065, 24 h. The format is functional. In outline: as §2
Assay [5] concerns Escherichia coli. Description: Antibacterial activity against Escherichia coli KCTC 1924 after 24 hrs by two-fold serial dilution method. The note with it: KCTC 1924, 24 h. The format is functional. The procedure, abridged:
as §2

The subject of assay [6] is Escherichia coli. Put plainly: Antibacterial activity against Escherichia coli CCARM 1356 after 24 hrs by two-fold serial dilution method. The format is functional. The conditions noted are these: CCARM 1356, 24 h. The procedure, abridged:
as §2

Assay [7] deals with Pseudomonas aeruginosa. Put plainly: Antibacterial activity against Pseudomonas aeruginosa 2742 after 24 hrs by two-fold serial dilution method. The conditions noted are these: Pseudomonas aeruginosa, 2742, 24 h. The format is functional. The procedure, abridged:
as §2

Assay [8] concerns Pseudomonas aeruginosa. Description: Antibacterial activity against Pseudomonas aeruginosa 2004 after 24 hrs by two-fold serial dilution method. The class given is functional. The conditions noted are these: Pseudomonas aeruginosa, 2004, 24 h. The procedure, abridged: as §2
In assay [9] the test system is Salmonella typhimurium. Description: Antibacterial activity against Salmonella typhimurium 2421 after 24 hrs by two-fold serial dilution method. The conditions noted are these: Salmonella enterica, 2421, 24 h. The class given is functional, Salmonella enterica subsp. enterica serovar Typhimurium. In outline:
as §2

Assay [10] deals with Candida albicans. Description: Antifungal activity against Candida albicans 7535 after 24 hrs by two-fold serial dilution method. The format is functional. The conditions noted are these: Candida albicans, 7535, 24 h.
Assay [11] relates to Staphylococcus aureus. Put plainly: Bactericidal activity against Staphylococcus aureus RN4220 after 24 hrs by agar plate method. The format is functional. The conditions noted are these: RN4220, 24 h. In outline: (§3)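 Samples of 5 µL from MIC wells with no visible growth were plated onto fresh Mueller-Hinton agar and incubated a further 24 h at 37 °C. MBC is the lowest concentration giving no visible colony growth on the agar. Assays were run in triplicate.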

The test system of assay [12] is Staphylococcus aureus. Put plainly: Bactericidal activity against Staphylococcus aureus KCTC 209 after 24 hrs by agar plate method. The note with it: KCTC 209, 24 h. The class given is functional. The procedure, abridged:
as §3

Assay [13] concerns Staphylococcus aureus. Put plainly: Bactericidal activity against Staphylococcus aureus KCTC 503 after 24 hrs by agar plate method. The class given is functional. The conditions noted are these: KCTC 503, 24 h. In outline:
(§4)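 5 µL from each well without visible growth plated on fresh Mueller-Hinton agar, then 37 °C for a further 24 h. MBC is the lowest concentration giving no visible colonies. Run in triplicate.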

The subject of assay [14] is Streptococcus mutans. Description: Bactericidal activity against Streptococcus mutans 3065 after 24 hrs by agar plate method. The class given is functional. The conditions noted are these: Streptococcus mutans, 3065, 24 h. The procedure, abridged:
as §3

For assay [15], the system named is Escherichia coli. Put plainly: Bactericidal activity against Escherichia coli KCTC 1924 after 24 hrs by agar plate method. The class given is functional. The conditions noted are these: KCTC 1924, 24 h. In outline:
as §3

The test system of assay [16] is Staphylococcus aureus. Description: Antibacterial activity against methicillin-resistant Staphylococcus aureus CCARM 3167 after 24 hrs by two-fold serial dilution method. The conditions noted are these: CCARM 3167, 24 h. The class given is functional. The procedure, abridged:
as §1

Assay [17] concerns Staphylococcus aureus. Put plainly: Antibacterial activity against methicillin-resistant Staphylococcus aureus CCARM 3506 after 24 hrs by two-fold serial dilution method. The class given is functional. The conditions noted are these: CCARM 3506, 24 h. The procedure, abridged: as §1
The test system of assay [18] is Staphylococcus aureus. Description: Antibacterial activity against quinolone-resistant Staphylococcus aureus CCARM 3505 after 24 hrs by two-fold serial dilution method. The format is functional. The note with it: CCARM 3505, 24 h. In outline: as §1
Assay [19] deals with Staphylococcus aureus. Put plainly: Antibacterial activity against quinolone-resistant Staphylococcus aureus CCARM 3519 after 24 hrs by two-fold serial dilution method. The format is functional. The note with it: CCARM 3519, 24 h. In outline: as §1
The test system of assay [20] is Staphylococcus aureus. Description: Bactericidal activity against methicillin-resistant Staphylococcus aureus CCARM 3167 after 24 hrs by agar plate method. The conditions noted are these: CCARM 3167, 24 h. The format is functional. The procedure, abridged:
as §4

Assay [21] deals with Staphylococcus aureus. Description: Bactericidal activity against methicillin-resistant Staphylococcus aureus CCARM 3506 after 24 hrs by agar plate method. The format is functional. The conditions noted are these: CCARM 3506, 24 h. The procedure, abridged: as §4
For assay [22], the system named is Staphylococcus aureus. Description: Bactericidal activity against quinolone-resistant Staphylococcus aureus CCARM 3505 after 24 hrs by agar plate method. The class given is functional. The note with it: CCARM 3505, 24 h. In outline: as §4
The test system of assay [23] is Staphylococcus aureus. Put plainly: Bactericidal activity against quinolone-resistant Staphylococcus aureus CCARM 3519 after 24 hrs by agar plate method. The class given is functional. The note with it: CCARM 3519, 24 h. The procedure, abridged: as §4
Assay [24] concerns Staphylococcus aureus. Description: Ratio of MBC to MIC for Staphylococcus aureus KCTC 503. The format is functional. In outline:
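The ratio divides MBC by MIC for the same strain. MIC comes from two-fold broth microdilution in Mueller-Hinton broth (about 10^5 CFU/mL, 37 °C, 24 h, absorbance at 630 nm). MBC comes from subculturing 5 µL from clear wells onto Mueller-Hinton agar for another 24 h at 37 °C, taken as the lowest concentration with no colonies.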

In brackets after ≈: the same amount, converted by molar mass.

By MIC is commonly meant the lowest concentration that inhibits growth of the organism. Lower therefore signals greater potency. For orientation: MBC means the smallest concentration meeting the test's criterion for killing. Read a low MBC as more potent killing. In the case of `O=C1NC(=S)S/C1=C\c1ccc(/C=N/n2c(-c3ccccc3Cl)n[nH]c2=S)cc1`, the MIC in assay [1] was 32 µg/mL (≈ 69.9 µM); in assay [2], 64 µg/mL (≈ 140 µM); in assay [3], 16 µg/mL (≈ 34.9 µM); in [4], 16 µg/mL (≈ 34.9 µM); in assay [5], 16 µg/mL (≈ 34.9 µM); in [6], above 128 µg/mL. Further, the MIC was above 128 µg/mL in assay [7]; above 128 µg/mL in assay [8]; above 128 µg/mL in assay [9]; above 64 µg/mL in assay [10]; 16 µg/mL (≈ 34.9 µM) in assay [16]; 16 µg/mL (≈ 34.9 µM) in assay [17]. The minimal inhibitory concentration (MIC) in assay [18] and in assay [19] was 16 µg/mL (≈ 34.9 µM) in each case. The MBC was above 256 µg/mL in assay [11]; above 256 µg/mL in [12]; above 256 µg/mL in assay [13]; above 128 µg/mL in assay [14]; above 128 µg/mL in [15]; above 128 µg/mL in assay [20]. Besides, the MBC in assay [21], in assay [22] and in assay [23] was above 128 µg/mL each time.

For the molecule `O=C1NC(=S)S/C1=C\c1ccc(/C=N/n2c(-c3ccccc3Br)n[nH]c2=S)cc1`, the MIC is 16 µg/mL (≈ 31.8 µM) in [1]; 64 µg/mL (≈ 127 µM) in [2]; 16 µg/mL (≈ 31.8 µM) in assay [3]; 16 µg/mL (≈ 31.8 µM) in [4]; 16 µg/mL (≈ 31.8 µM) in [5]; above 128 µg/mL in assay [6]. In addition, the MIC is above 128 µg/mL in [7]; above 128 µg/mL in assay [8]; above 128 µg/mL in assay [9]; above 64 µg/mL in [10]; 16 µg/mL (≈ 31.8 µM) in assay [16]; 16 µg/mL (≈ 31.8 µM) in assay [17]. The MIC in [18] and in [19] was 16 µg/mL (≈ 31.8 µM) in each case. Moreover, the MBC is 128 µg/mL (≈ 255 µM) in assay [11]; above 256 µg/mL in [12]; above 128 µg/mL in assay [13]; above 128 µg/mL in assay [14]; above 128 µg/mL in assay [15]; above 128 µg/mL in assay [20]. Besides, the MBC in assay [21], in assay [22] and in assay [23] was above 128 µg/mL in each case.

For the molecule `O=C(O)CN1C(=O)/C(=C/c2ccc(/C=N/n3c(-c4ccc(F)cc4)n[nH]c3=S)cc2)SC1=S`, the MIC in [1] is 64 µg/mL (≈ 128 µM); in assay [2] it was 64 µg/mL (≈ 128 µM); in [3], above 64 µg/mL; in assay [4] it was above 64 µg/mL; in assay [5] it was above 128 µg/mL; in assay [6], above 128 µg/mL. For the same molecule, the MIC was above 128 µg/mL in assay [7]; above 128 µg/mL in assay [8]; above 128 µg/mL in [9]; above 64 µg/mL in assay [10]; 16 µg/mL (≈ 32 µM) in assay [16]; above 64 µg/mL in [17]. The MIC in [18] is above 64 µg/mL; in assay [19], 32 µg/mL (≈ 64.1 µM). Moreover, the MBC in assay [11] is above 256 µg/mL; in assay [12] it was above 256 µg/mL; in assay [20], above 128 µg/mL; in [23], above 256 µg/mL.

With `O=C(O)[C@H](Cc1ccccc1)N1C(=O)/C(=C/c2ccc(/C=N/n3c(-c4ccc(Br)cc4)n[nH]c3=S)cc2)SC1=S`, the minimal inhibitory concentration (MIC) was 8 µg/mL (≈ 12.3 µM) in assay [1]; above 64 µg/mL in assay [2]; 8 µg/mL (≈ 12.3 µM) in assay [3]; 16 µg/mL (≈ 24.6 µM) in [4]; above 128 µg/mL in assay [5]; above 128 µg/mL in assay [6]. Further, the MIC was above 128 µg/mL in assay [7]; above 128 µg/mL in [8]; above 128 µg/mL in assay [9]; above 64 µg/mL in assay [10]; 8 µg/mL (≈ 12.3 µM) in assay [16]; 16 µg/mL (≈ 24.6 µM) in assay [17]. Also, the MIC in assay [18] and in assay [19] was 8 µg/mL (≈ 12.3 µM) in each case. Besides, the MBC was determined as 64 µg/mL (≈ 98.4 µM) in assay [11]; 32 µg/mL (≈ 49.2 µM) in assay [13]; 64 µg/mL (≈ 98.4 µM) in assay [14]; 32 µg/mL (≈ 49.2 µM) in assay [20]; 128 µg/mL (≈ 197 µM) in assay [21]; 32 µg/mL (≈ 49.2 µM) in [22]. Further, in assay [23], the MBC worked out at 64 µg/mL (≈ 98.4 µM). Also, the Ratio result in assay [24] is “<=4”.

(Values after ChEMBL document CHEMBL3596093, “Synthesis and antimicrobial evaluation of 5-aryl-1,2,4-triazole-3-thione derivatives containing a rhodanine moiety” (2015).)
